≈ marks a conversion by molar mass, not a printed value. Calls of active or inactive are those of the source. No cut-off for these calls is given here.
Tests used:
[1] = Oral bioavailability in Wistar rat at 10 mg/kg; format: ADME, organism-based; conditions: in vivo
Procedure, shortened: (§1)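 Male Wistar rats, three animals per experiment, given iv (0.2, 1 or 2 mg/kg) and po (2 or 10 mg/kg) doses as solutions; AUC0-last, plasma clearance, half-life and oral bioavailability derived.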

[2] = Volume of distribution at steady state in Wistar rat at 1 mg/kg, iv and 10 mg/kg, po; format: ADME, organism-based; conditions: in vivo, read-out: Vdss
Procedure, shortened: (§2)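 Male Wistar rats, three animals per experiment, were dosed intravenously and orally with compound given as solutions.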

[3] = biological target: T1, Chemoattractant receptor-homologous molecule expressed on Th2 cells (Cavia porcellus) (UniProt Q56D28); assay: Partial agonist activity at guinea pig CRTH2 receptor assessed as calcium flux by cell-based FLIPR assay; format: functional
T1 sequence (whole entry): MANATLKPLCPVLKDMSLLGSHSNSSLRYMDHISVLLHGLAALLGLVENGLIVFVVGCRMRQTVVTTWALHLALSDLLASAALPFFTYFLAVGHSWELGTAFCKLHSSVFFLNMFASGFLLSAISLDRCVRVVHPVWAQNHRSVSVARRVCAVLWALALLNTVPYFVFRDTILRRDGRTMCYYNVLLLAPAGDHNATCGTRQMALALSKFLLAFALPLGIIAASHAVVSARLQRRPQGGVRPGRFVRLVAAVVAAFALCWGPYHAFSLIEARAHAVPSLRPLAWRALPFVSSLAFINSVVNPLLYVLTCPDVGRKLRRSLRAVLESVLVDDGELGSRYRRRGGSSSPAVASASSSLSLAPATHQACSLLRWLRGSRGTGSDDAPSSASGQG

[4] = biological target: T2, Prostaglandin D2 receptor 2 (Mus musculus) (UniProt Q9Z2J6); assay: Partial agonist activity at mouse CRTH2 receptor assessed as calcium flux by cell-based FLIPR assay; format: functional
T2 sequence (whole entry): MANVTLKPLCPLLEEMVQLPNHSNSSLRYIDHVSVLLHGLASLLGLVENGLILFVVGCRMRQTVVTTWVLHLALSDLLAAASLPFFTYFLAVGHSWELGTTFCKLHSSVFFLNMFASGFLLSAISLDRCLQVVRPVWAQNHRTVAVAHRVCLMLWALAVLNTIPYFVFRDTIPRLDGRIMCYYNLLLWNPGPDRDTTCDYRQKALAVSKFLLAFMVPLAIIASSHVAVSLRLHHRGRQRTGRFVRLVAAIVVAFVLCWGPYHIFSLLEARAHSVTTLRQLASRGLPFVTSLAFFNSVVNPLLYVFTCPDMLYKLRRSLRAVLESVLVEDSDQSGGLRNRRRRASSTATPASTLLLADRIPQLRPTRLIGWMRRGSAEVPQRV

[5] = Plasma clearance in Wistar rat at 1 mg/kg, iv and 10 mg/kg, po; format: ADME, organism-based; procedure, shortened: as §1
Rattus norvegicus [6] = assay: AUC(0 to last) in Wistar rat at 1 mg/kg, iv and 10 mg/kg, po; format: ADME, organism-based, Plasma; conditions: in vivo; procedure, shortened: as §1
[7] = Half life in Wistar rat at 1 mg/kg, iv and 10 mg/kg, po; format: ADME, organism-based; conditions: in vivo; procedure, shortened: as §1
[8] = Solubility of the compound in water; format: physicochemical
Procedure, shortened: (§3)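 Compound was stirred in water, 60 mM citrate buffer pH 4 or 70 mM phosphate buffer pH 7 at 300 rpm, 25 °C, for 24 h. The mixture was filtered, and the filtrate concentration was measured by HPLC-UV at 250 nm against a calibration curve.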

[9] = Solubility of the compound in water at pH 5.7; format: physicochemical
Procedure, shortened: (§4)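 Compound stirred in 200 μL water at 300 rpm, 25 °C, for 24 h. The biphasic mixture was vacuum-filtered. Filtrate concentration was measured by reversed-phase HPLC with UV detection at 250 nm and quantified from peak area against a calibration curve.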

[10] = Oral bioavailability in beagle dog at 10 mg/kg; format: ADME, organism-based, Canis lupus familiaris; conditions: in vivo
Procedure, shortened: (§5)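 Male Beagle dogs, three per experiment, dosed orally at 10 mg/kg (with a 1 mg/kg iv arm) as solutions containing 10% propylene glycol; AUC0-last and oral bioavailability derived.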

Canis familiaris = assay: AUC (0 to last) in beagle dog at 10 mg/kg, po; format: ADME, organism-based, Canis lupus familiaris, Plasma; parameters: time 0 - last, dose 10 mg/kg, route oral; conditions: in vivo; procedure, shortened: as §5
[11] = Clearance in beagle dog at 1 mg/kg, iv; format: ADME, organism-based, Canis lupus familiaris; parameters: dose 1 mg/kg, route intravenous; conditions: in vivo
Procedure, shortened: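 Male Beagle dogs, three per experiment, given 1 mg/kg iv as a solution in 10% propylene glycol; plasma clearance determined.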

[12] = Solubility of the compound in water at pH 4.9; format: physicochemical; procedure, shortened: as §4
[13] = Plasma clearance in Wistar rat at 2 mg/kg, iv and 10 mg/kg, po; format: ADME, organism-based; procedure, shortened: as §1
Rattus norvegicus [14] = assay: AUC(0 to last) in Wistar rat at 2 mg/kg, iv and 10 mg/kg, po; format: ADME, organism-based, Plasma; conditions: in vivo; procedure, shortened: as §1
[15] = Volume of distribution at steady state in Wistar rat at 2 mg/kg, iv and 10 mg/kg, po; format: ADME, organism-based; conditions: in vivo, read-out: Vdss; procedure, shortened: as §2
[16] = Half life in Wistar rat at 2 mg/kg, iv and 10 mg/kg, po; format: ADME, organism-based; conditions: in vivo; procedure, shortened: as §1
[17] = Solubility of the compound in water at pH 3.9; format: physicochemical; procedure, shortened: as §3
CYP2D6 = CYP2D6 (Homo sapiens, UniProt P10635); assay: Inhibition of CYP2D6 in human liver microsomes assessed as dextromethorphan O-demethylation by LC-MS/MS analysis; format: ADME, Microsome; conditions: human, liver microsomes, probe dextromethorphan (O-demethylation)
CYP2D6, sequence (P10635 whole entry): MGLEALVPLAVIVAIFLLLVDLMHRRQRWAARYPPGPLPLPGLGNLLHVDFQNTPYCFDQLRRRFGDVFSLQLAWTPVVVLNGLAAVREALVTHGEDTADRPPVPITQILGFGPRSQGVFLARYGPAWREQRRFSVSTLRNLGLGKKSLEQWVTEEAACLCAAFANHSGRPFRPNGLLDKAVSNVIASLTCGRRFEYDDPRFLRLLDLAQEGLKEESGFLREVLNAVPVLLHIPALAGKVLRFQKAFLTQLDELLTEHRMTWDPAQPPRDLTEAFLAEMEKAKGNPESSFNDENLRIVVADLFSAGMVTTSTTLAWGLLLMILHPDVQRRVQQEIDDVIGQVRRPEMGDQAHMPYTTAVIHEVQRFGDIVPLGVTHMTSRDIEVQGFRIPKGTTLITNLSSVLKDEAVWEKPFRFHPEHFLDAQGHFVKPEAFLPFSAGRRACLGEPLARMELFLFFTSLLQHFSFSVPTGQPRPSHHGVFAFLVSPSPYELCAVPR

CYP3A4 = CYP3A4 (Homo sapiens, UniProt P08684); assay: Inhibition of CYP3A4 in human liver microsomes assessed as midazolam-1'-hydroxylation by LC-MS/MS analysis; format: ADME, Microsome; conditions: human, liver microsomes, probe midazolam (1'-hydroxylation)
CYP3A4, sequence (P08684 whole entry): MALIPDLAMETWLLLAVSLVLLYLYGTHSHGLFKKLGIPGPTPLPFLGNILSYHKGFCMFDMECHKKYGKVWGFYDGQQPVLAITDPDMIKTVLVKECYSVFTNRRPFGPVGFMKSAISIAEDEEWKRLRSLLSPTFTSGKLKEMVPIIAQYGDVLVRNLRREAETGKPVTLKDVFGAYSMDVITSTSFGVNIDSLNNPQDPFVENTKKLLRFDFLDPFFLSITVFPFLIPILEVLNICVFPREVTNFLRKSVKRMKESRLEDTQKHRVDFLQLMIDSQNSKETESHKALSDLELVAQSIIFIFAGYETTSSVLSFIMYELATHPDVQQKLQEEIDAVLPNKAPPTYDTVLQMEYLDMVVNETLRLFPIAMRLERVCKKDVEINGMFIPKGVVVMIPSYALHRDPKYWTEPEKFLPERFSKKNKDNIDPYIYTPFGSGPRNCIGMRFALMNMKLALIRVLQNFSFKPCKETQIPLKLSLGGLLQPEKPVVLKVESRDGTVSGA

Rattus norvegicus [18] = assay: AUC(0 to last) in Wistar rat at 0.2 mg/kg, iv and 2 mg/kg, po; format: ADME, organism-based, Plasma; conditions: in vivo; procedure, shortened: as §1
[19] = Oral bioavailability in Wistar rat at 2 mg/kg; format: ADME, organism-based; conditions: in vivo; procedure, shortened: as §1
[20] = Solubility of the compound in water at pH 3.8; format: physicochemical; procedure, shortened: as §3
[21] = Volume of distribution at steady state in Wistar rat at 0.2 mg/kg, iv and 2 mg/kg, po; format: ADME, organism-based; conditions: in vivo, read-out: Vdss; procedure, shortened: as §2
[22] = Plasma clearance in Wistar rat at 0.2 mg/kg, iv and 2 mg/kg, po; format: ADME, organism-based; procedure, shortened: as §1
[23] = Half life in Wistar rat at 0.2 mg/kg, iv and 2 mg/kg, po; format: ADME, organism-based; conditions: in vivo; procedure, shortened: as §1

Compound: O=C(O)Cn1c2c(c3ccccc31)CN(C(=O)c1cccc3ccccc13)CC2
- bioavailability [1]: 36%
- Vd [2]: 0.4 L/kg
- Activity [3]: Active
- Activity [4]: Active
- clearance [5]: 1.1 mL/min/kg
- AUClast (Rattus norvegicus [6]): 57300 ng·h/mL
- half-life [7]: 5.8 h
- solubility [8]: 335 µg/mL (≈ 871 µM)

Compound: O=C(O)Cn1c2c(c3cc(F)ccc31)CN(C(=O)Cc1cccc3ccccc13)CC2
- solubility [9]: 28 µg/mL (≈ 67.2 µM)

Compound: O=C(O)Cn1c2c(c3cc(F)ccc31)CN(C(=O)c1cccc(Cl)c1)CC2
- bioavailability [1]: 23%
- Vd [2]: 0.4 L/kg
- bioavailability [10]: 64%
- AUClast (Canis familiaris): 9620 ng·h/mL
- Activity [3]: Active
- clearance [11]: 11 mL/min/kg
- Activity [4]: Active
- clearance [5]: 5.9 mL/min/kg
- solubility [12]: 25 µg/mL (≈ 64.6 µM)
- AUClast (Rattus norvegicus [6]): 6450 ng·h/mL
- half-life [7]: 2.3 h

Compound: CCc1ccc(-c2ccc(C(=O)N3CCc4c(c5ccccc5n4CC(=O)O)C3)cc2)cc1
- bioavailability [1]: 4%
- clearance [13]: 35 mL/min/kg
- AUClast (Rattus norvegicus [14]): 171 ng·h/mL
- Vd [15]: 0.4 L/kg
- half-life [16]: 0.5 h

Compound: O=C(O)Cn1c2c(c3cc(F)ccc31)CN(C(=O)c1cccs1)CC2
- bioavailability [1]: 5%
- Vd [2]: 0.4 L/kg
- solubility [17]: 50 µg/mL (≈ 140 µM)
- clearance [5]: 36 mL/min/kg
- AUClast (Rattus norvegicus [6]): 244 ng·h/mL
- half-life [7]: 0.6 h

Compound: O=C(O)Cn1c2c(c3cc(F)ccc31)CN(C(=O)c1cccc3ccccc13)CC2 [SETIPIPRANT]
- bioavailability [1]: 44%
- bioavailability [10]: 55%
- AUClast (Canis familiaris): 91100 ng·h/mL
- clearance [13]: 1.3 mL/min/kg
- Activity [3]: Active
- clearance [11]: 1.3 mL/min/kg
- Activity [4]: Active
- AUClast (Rattus norvegicus [14]): 58500 ng·h/mL
- Vd [15]: 0.4 L/kg
- half-life [16]: 6 h

Compound: O=C(O)Cn1c2c(c3ccccc31)CN(C(=O)c1ccccc1)CC2
- Vd [2]: 0.4 L/kg
- IC50 (CYP2D6): > 50 µM
- IC50 (CYP3A4): > 50 µM
- AUClast (Rattus norvegicus [6]): 6300 ng·h/mL

Compound: O=C(O)Cn1c2c(c3cc(F)ccc31)CN(C(=O)Cc1c[nH]c3ccccc13)CC2
- AUClast (Rattus norvegicus [18]): 62 ng·h/mL
- bioavailability [19]: 2%
- solubility [20]: 45 µg/mL (≈ 111 µM)
- Vd [21]: 0.4 L/kg
- clearance [22]: 11 mL/min/kg
- half-life [23]: 1.2 h

Compound: O=C(O)Cn1c2c(c3ccccc31)CN(C(=O)c1cccc(Cl)c1)CC2
- solubility [20]: 110 µg/mL (≈ 298 µM)

Reference: ChEMBL document CHEMBL2385063, “Identification of 2-(2-(1-naphthoyl)-8-fluoro-3,4-dihydro-1H-pyrido[4,3-b]indol-5(2H)-yl)acetic acid (setipiprant/ACT-129968), a potent, selective, and orally bioavailable chemoattractant receptor-homologous molecule expressed on Th2 cells (CRTH2) antagonist” (J Med Chem, 2013)
